Source: PubChem
FN deposit inh: fibronectin deposition inhibition. AH1F fibroblasts, Alexa488-fibronectin deposition fluorescence, overnight. inhibition, % at 12.6 µM. 0.086% of 350,000 active. AID 743247;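 active = mean inhibition across replicates of 30% or more, regardless of how many single replicates reach that level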
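Assay system: AH1F fibroblasts / Quantity: 10000 cells per well / Medium: DMEM plus 2% serum, read in PBS / Reagent: labelled fibronectin 24 nM / Dosing: single dose, pinned / Times: 1 h cell attachment, overnight exposure to compound and label / Signal: fluorescence, ex 485 nm, em 525 nm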
ERp5 inh: inhibitors of human ERp5; ERp5 insulin aggregation, absorbance 650 nm, 90 min; inhibition, % at 9.99 µM; 0.05% of 350,000 active;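 active = mean replicate inhibition above about 25%, with every replicate also reaching it, limit read from the data, passing the limit was not always enough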
Target sequence (Q15084 whole entry, looked up): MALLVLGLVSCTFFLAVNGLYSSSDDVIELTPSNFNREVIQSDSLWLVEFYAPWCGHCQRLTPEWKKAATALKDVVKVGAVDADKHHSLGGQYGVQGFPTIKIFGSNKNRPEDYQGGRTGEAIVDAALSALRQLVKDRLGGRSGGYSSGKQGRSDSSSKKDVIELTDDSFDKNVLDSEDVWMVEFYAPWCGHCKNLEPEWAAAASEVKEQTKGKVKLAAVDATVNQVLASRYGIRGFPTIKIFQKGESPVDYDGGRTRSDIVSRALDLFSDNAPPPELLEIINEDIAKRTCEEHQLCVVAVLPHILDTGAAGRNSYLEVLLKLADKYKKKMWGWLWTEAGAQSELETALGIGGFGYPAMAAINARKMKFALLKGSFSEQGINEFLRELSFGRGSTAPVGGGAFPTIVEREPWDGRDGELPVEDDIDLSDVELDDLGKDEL
FGF22 binding: shifts melting point of recombinant human FGF22; recombinant FGF22 thermal shift, SYPRO orange fluorescence; percent of sucrose octasulfate shift, DMSO zero; 1.5% of 340,000 active; AID 651658; activity (Tm shift, normalised), % at 9.99 µM;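 active = mean Tm shift, scaled 0 neutral to 100 positive control, at about 1.3% or above, every replicate too, limit read from the data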
Target sequence (Q9HCT0 whole entry, looked up): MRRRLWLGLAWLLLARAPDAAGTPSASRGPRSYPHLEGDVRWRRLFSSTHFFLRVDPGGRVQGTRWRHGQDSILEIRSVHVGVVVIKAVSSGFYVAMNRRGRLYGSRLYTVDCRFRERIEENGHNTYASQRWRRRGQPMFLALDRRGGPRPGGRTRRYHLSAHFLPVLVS
PDI turbidity: blocks human protein disulfide isomerase activity; PDI insulin aggregation turbidity, A650, 90 min; AID 588391; inhibition, % at 10 µM; 0.052% of 350,000 active; P07237;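 active = mean inhibition across replicates of 30% or more, whatever share of single replicates reach that level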
AF4-AF9 inh: MLL-AF4/AF9 protein interaction inhibition; P42568; AlphaScreen, biotin-AF4 peptide binding to FLAG-AF9; inhibition, % at 10 µM; 0.47% of 350,000 active; AID 651704;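 active = every replicate reaching a set inhibition limit, whatever the replicate mean, cut at about 25% in these data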
ARNT TACC3 PPI: disrupts binding between human ARNT and TACC3; AID 623870; AlphaScreen His-ARNT PAS-B/GST-TACC3 binding, luminescence; TACC3 fragment carries E629A point mutation; inhibition, % at 9.99 µM; 0.66% of 390,000 active; Q9Y6A5;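 active = mean inhibition of replicates at least 50% and at least half of replicates each reaching 50%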
Of the large screens only hits and unclear results are named; the others gave an inactive call. Most compounds without a hit are left out; they make up all but 2.1% or so of the library.

COc1ccc(CCn2nnc3ccccc3c2=O)cc1OC	FGF22 binding 43 (no result: ARNT TACC3 PPI)
CN(C)S(=O)(=O)c1ccc(Cl)c(NC(=O)CSc2nnnn2-c2ccc(O)cc2)c1	PDI turbidity 41
O=C(/C=C/c1ccc(Cl)cc1Cl)Nc1cccc(S(=O)(=O)NC2=NCCC2)c1	FN deposit inh 33.1
O=C(Nc1ccc(Cl)cc1)N[C@@H]1CC[C@@H](CCNS(=O)(=O)c2ccccc2F)O[C@@H]1CO	none (no result: PDI turbidity)
CCSc1nc2ccccc2c(=O)n1Cc1ccc(F)cc1	FGF22 binding 44
Cc1oc(-c2ccccc2F)nc1CS(=O)CC(=O)NCc1ccccn1 (centres undefined)	FGF22 binding 44
COc1ccc(S(=O)(=O)N2CCOCC2)cc1NC(=O)c1cccc(-n2cccc2)c1	none
COc1ccc(NC(=O)Nc2ccc3c(c2)CC(=O)N([C@@H](C)CO)C[C@@H](C)[C@H](CN(C)Cc2ccc(-c4ccccc4)cc2)O3)cc1	none (no result: FN deposit inh, PDI turbidity)
COc1ccc([Si](C)(C)[C@H]2[C@H](CCO)O[C@@]3(C(=O)N(Cc4cccc(NC(=O)[C@H](C)O)c4)c4ccccc43)[C@@H]2C)cc1	FGF22 binding 2.9 (no result: FN deposit inh, PDI turbidity)
O=C(Nc1nc2c(s1)CCCC2)c1ccc2ncsc2c1	FGF22 binding 1.7
C[C@@H]1CN([C@H](C)CO)C(=O)Cc2cc(NC(=O)C3CCCCC3)ccc2O[C@@H]1CN(C)CC1CC1	none (no result: FGF22 binding, PDI turbidity)
CO[C@H]1CN(C)C(=O)c2cc(NC(=O)C3CC3)ccc2OC[C@@H](C)N(C)C[C@H]1C	none (no result: PDI turbidity)
C=CCn1c(Cc2nc3ccc(Cl)cc3[nH]2)n[nH]c1=S	ARNT TACC3 PPI 36 (no result: ERp5 inh, FGF22 binding, AF4-AF9 inh)
COC(=O)c1nnc(-c2ccccc2)nc1OC	none (no result: FN deposit inh, ERp5 inh, FGF22 binding, AF4-AF9 inh, ARNT TACC3 PPI)
COCCn1c(SCC(=O)Nc2ccc(F)cc2)nc2c([nH]c3ccccc32)c1=O	none
COc1ccc(C2Nc3ccccc3NC3=C2C(=O)CC(C)(C)C3)cc1O (centres undefined)	ARNT TACC3 PPI 47
COc1cccc(CNS(=O)(=O)c2cc(Br)ccc2Br)c1	none (no result: ARNT TACC3 PPI)
CCOCCCNc1c2c(nc3cc(-c4ccc(F)cc4)nn13)CCC2	FGF22 binding 43.1 (no result: ARNT TACC3 PPI)
CN1Cc2c(N3CCOCC3)nc(SCc3ccccc3)c(C#N)c2CC1(C)C	none (no result: ERp5 inh, FGF22 binding, AF4-AF9 inh)
O=C(COC(=O)Cn1cnc2ccccc21)Nc1cc2c(cc1Cl)C(=O)c1ccccc1C2=O	FGF22 binding 44
CCN(CC)c1ccc(C=Nc2cccnc2Cl)c(O)c1	ARNT TACC3 PPI active
CCCNC(=O)Nc1ccc2c(c1)C(=O)N(C)[C@@H]1CC[C@H](CC(=O)NCCCN(C)C)O[C@H]1CO2	none (no result: PDI turbidity)
CCOC(=O)c1cc(C#N)c(SCC(N)=O)[nH]c1=O	none
CC(C)CC#Cc1ccc2c(c1)O[C@@H](CN(C)C(=O)c1cccc(F)c1)[C@@H](C)CN([C@H](C)CO)S2(=O)=O	none (no result: PDI turbidity)
CC(C)NC(=O)Nc1ccc2c(c1)C(=O)N([C@@H](C)CO)C[C@H](C)[C@@H](CN(C)Cc1ccc3c(c1)OCO3)OCCCC[C@H](C)O2	none (no result: ERp5 inh, PDI turbidity, AF4-AF9 inh)
CCN1[C@@H]2c3cccc(=O)n3C[C@@H]2[C@@H](CO)[C@@H]1C(=O)N1CCc2ccccc2C1	none (no result: FN deposit inh, PDI turbidity)
CCC(=NCCc1ccc(OC)c(OC)c1)c1ccccc1O	none
CCSC1=NC(C)(C)C=C(/C=C/c2ccc(Cl)cc2Cl)N1	ARNT TACC3 PPI 45 (no result: FN deposit inh, ERp5 inh, FGF22 binding, AF4-AF9 inh)
COc1ccc(S(=O)(=O)Nc2ccc3c(c2)C(=O)N([C@H](C)CO)C[C@@H](C)[C@@H](CN(C)Cc2ccc4c(c2)OCO4)OCCCC[C@H](C)O3)cc1	none (no result: PDI turbidity)
COc1cc(OC)cc(C(=O)OCC(=O)NCc2ccc3c(c2)OCO3)c1	FGF22 binding 44 (no result: ARNT TACC3 PPI)
COc1cc(C(=O)N2CCN(c3ccccc3)CC2)c([N+](=O)[O-])cc1OC	FGF22 binding 43
COCC(=O)Nc1ccc2c(c1)C(=O)N(C)C[C@H](OC)[C@@H](C)CN(CCC(F)(F)F)[C@@H](C)CO2	none (no result: PDI turbidity)
CCC(=O)N1CC(=O)N2[C@H](CO)[C@@H](c3ccc(-c4ccccc4F)cc3)[C@@H]2C1	none (no result: FN deposit inh, FGF22 binding, PDI turbidity, AF4-AF9 inh, ARNT TACC3 PPI)
COc1ccc(NC(=O)N(C)C[C@@H]2OCCCC[C@@H](C)Oc3ccc(NS(=O)(=O)c4ccc(OC)cc4)cc3C(=O)N([C@@H](C)CO)C[C@H]2C)cc1	ARNT TACC3 PPI 24 (no result: ERp5 inh, PDI turbidity, AF4-AF9 inh)
CC(=O)c1ccc(OCC(=O)Nc2ccc(N3CCCCC3)cc2)cc1	AF4-AF9 inh 25.6
CCOC(=O)C1CCN(S(=O)(=O)c2ccc(CC)cc2)CC1	none (no result: ERp5 inh, FGF22 binding, AF4-AF9 inh)
COc1cccc(-c2cccc(NC(=O)C3CCN(Cc4nccs4)CC3)c2)c1	none
CN1CCN(S(=O)(=O)c2cc([N+](=O)[O-])ccc2Cl)CC1	FGF22 binding 43.2
CC(=O)c1ccc(NC(=O)CNC2CCCCC2)cc1	none
COc1ccc2c3c(n(C)c2c1)[C@H](CO)N(Cc1ccc(Cl)cc1)CC31CN(CC2CC2)C1	none (no result: ERp5 inh, PDI turbidity, ARNT TACC3 PPI)
CCOC(=O)CNC(=O)CSc1nnc(NC(=O)c2ccccc2Cl)s1	FGF22 binding 43.0
COCc1cc(C)nc(OCC(=O)N/N=C/c2ccc(OC)c(O)c2)c1C#N	FGF22 binding 44 (no result: ARNT TACC3 PPI)
O=C(NC1CCCC1)c1cc(-c2cccc(Cl)c2)on1	none
O=S(=O)(Nc1cccc2cccnc12)c1ccc(S(=O)(=O)N2CCCC2)cc1	ARNT TACC3 PPI 67 (no result: FN deposit inh, ERp5 inh, FGF22 binding, AF4-AF9 inh)
COc1ccc(NC(=O)Nc2ccc3c(c2)C(=O)N([C@@H](C)CO)C[C@@H](C)[C@H](CN(C)C(=O)Nc2ccc(C(F)(F)F)cc2)OCCCC[C@@H](C)O3)cc1	FGF22 binding 1.2 (no result: FN deposit inh, PDI turbidity)
CS(=O)(=O)c1ccc(Cl)c(NC(=O)CSc2nnc(C3CC3)n2C2CC2)c1	FGF22 binding 1.4
CC(=O)NS(=O)(=O)c1ccc(NC(=S)NC(=O)Cc2ccccc2)cc1	FGF22 binding 43
C[C@H](NC(=O)C[C@@H]1CC[C@@H](NC(=O)C2CCC2)[C@@H](CO)O1)c1ccccc1	none (no result: FN deposit inh, PDI turbidity)
O=C(Cn1c(C(F)(F)F)nc2ccccc21)Nc1ccccc1C(=O)O	none (no result: FGF22 binding)
